Results from ChEMBL document CHEMBL1154333, “Xanthepinone, an antimicrobial polyketide from a soil fungus closely related to Phoma medicaginis” (2009).
In brackets after ≈: the same amount, converted by molar mass.

How the values were obtained:
Candida albicans = assay: Antifungal activity against Candida albicans by serial dilution test; format: functional
Outline: (§1)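 Yeasts tested by serial dilution in YMG medium (glucose 1%, malt extract 1%, yeast extract 0.4%).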

Eremothecium coryli = assay: Antifungal activity against Nematospora coryli by serial dilution test; format: functional; outline: as §1
Rhizomucor miehei = assay: Inhibition of conidial germination in Mucor miehei; format: functional
Outline: (§2)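 Conidia from 10-day-old cultures were pelleted (1000g, 10 min) and resuspended in distilled water. Each well held 0.5 × 10⁴ conidia in 0.2 mL distilled water and was incubated 16 h at 28 °C. Germinated conidia were counted under an inverted microscope: triplicates, 3 × 100 conidia. The value is the IC100, the concentration for complete germination inhibition.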

Pyricularia grisea = assay: Inhibition of conidial germination in Magnaporthe grisea; format: functional
Outline: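 M. grisea strain 70-15, grown on CM medium. Conidia were harvested from plates kept at 28 °C on a 16 h light/8 h dark cycle (24 °C in the dark). They were pelleted (1000g, 10 min) and resuspended in distilled water. Each well held 0.5 × 10⁴ conidia/0.2 mL water, 16 h at 28 °C. Germinated conidia were counted microscopically: triplicates, 3 × 100. Value given as IC100.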

Botrytis cinerea = assay: Inhibition of conidial germination in Botrytis cinerea; format: functional; outline: as §2
Saccharomyces cerevisiae = assay: Antifungal activity against Saccharomyces cerevisiae by serial dilution test; format: functional; outline: as §1
Brevibacillus brevis = assay: Antibacterial activity against Bacillus brevis ATCC 9999 by serial dilution test; format: functional
Outline: (§3)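 Serial broth dilution in nutrient broth.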

Bacillus subtilis = assay: Antibacterial activity against Bacillus subtilis ATCC 6633 by serial dilution test; format: functional; outline: as §3
Escherichia coli = assay: Antibacterial activity against Escherichia coli K-12 by serial dilution test; format: functional; outline: as §3
[1] = tested on: Enterobacter cloacae subsp. dissolvens; assay: Antibacterial activity against Enterobacter dissolvens by serial dilution test; format: functional; outline: as §3
Micrococcus luteus = assay: Antibacterial activity against Micrococcus luteus by serial dilution test; format: functional; outline: as §3
Proteus vulgaris = assay: Antibacterial activity against Proteus vulgaris by serial dilution test; format: functional; outline: as §3
Pseudomonas fluorescens = assay: Antibacterial activity against Pseudomonas fluorescens by serial dilution test; format: functional; outline: as §3
Staphylococcus aureus = assay: Antibacterial activity against Staphylococcus aureus by serial dilution test; format: functional; outline: as §3
Paecilomyces variotii = assay: Inhibition of conidial germination in Paecilomyces variotii; format: functional; outline: as §2
Penicillium chrysogenum = assay: Inhibition of conidial germination in Penicillium notatum; format: functional; outline: as §2
Phytophthora infestans = assay: Inhibition of conidial germination in Phytophthora infestans; format: functional; outline: as §2
HeLa S3 = assay: Cytotoxicity against human HeLaS3 cells at 50 ug/ml; format: functional, cell-based
HepG2 = assay: Cytotoxicity against human HepG2 cells at 50 ug/ml; format: functional, cell-based

| SMILES | MIC (Candida albicans) [µg/mL] | MIC (Eremothecium coryli) [µg/mL] | MIC (Rhizomucor miehei; Rhizomucor miehei) [µg/mL] | IC100 (Pyricularia grisea) [µg/mL] | IC100 (Botrytis cinerea) [µg/mL] | MIC (Saccharomyces cerevisiae) [µg/mL] | MIC (Brevibacillus brevis) [µg/mL] | MIC (Bacillus subtilis) [µg/mL] | MIC (Escherichia coli) [µg/mL] | MIC [1] [µg/mL] | MIC (Micrococcus luteus) [µg/mL] | MIC (Proteus vulgaris) [µg/mL] | MIC (Pseudomonas fluorescens) [µg/mL] | MIC (Staphylococcus aureus) [µg/mL] | IC100 (Rhizomucor miehei) [µg/mL] | IC100 (Paecilomyces variotii) [µg/mL] | IC100 (Penicillium chrysogenum) [µg/mL] | IC100 (Phytophthora infestans) [µg/mL] | Activity (HeLa S3) | Activity (HepG2) |
| --- | --- | --- | --- | --- | --- | --- | --- | --- | --- | --- | --- | --- | --- | --- | --- | --- | --- | --- | --- | --- |
| C[C@@H]1[C@H](O)[C@@H](C)/C=C/C=C/C=C/C=C/C=C/C=C/C=C/[C@H](O[C@@H]2O[C@H](C)[C@@H](O)[C@H](N)[C@@H]2O)C[C@@H]2O[C@](O)(C[C@@H](O)C[C@@H](O)[C@H](O)CC[C@@H](O)C[C@@H](O)CC(=O)O[C@H]1C)C[C@H](O)[C@H]2C(=O)O [AMPHOTERICIN B] | 10 (≈ 10.8 µM) | 15 (≈ 16.2 µM) | 5 (≈ 5.41 µM) | – | – | – | – | – | – | – | – | – | – | – | – | – | – | – | – | – |
| COC(=O)C1(O)C(=O)C(C)=COc2oc3cccc(O)c3c(=O)c21 (stereo not drawn) [XANTHEPINONE] | 50 (≈ 150 µM) | 10 (≈ 30.1 µM) | – | 2 | 10 | 25 (≈ 75.2 µM) | > 50 | > 50 | > 50 | > 50 | > 50 | 50 (≈ 150 µM) | > 50 | 50 (≈ 150 µM) | 25 | 50 | 25 | 5 | Not toxic | Not toxic |
| CN[C@@H]1[C@H](O[C@H]2[C@H](O[C@H]3[C@H](O)[C@@H](O)[C@H](N=C(N)N)[C@@H](O)[C@@H]3N=C(N)N)O[C@@H](C)[C@]2(O)C=O)O[C@@H](CO)[C@H](O)[C@H]1O.CN[C@@H]1[C@H](O[C@H]2[C@H](O[C@H]3[C@H](O)[C@@H](O)[C@H](N=C(N)N)[C@@H](O)[C@@H]3N=C(N)N)O[C@@H](C)[C@]2(O)C=O)O[C@@H](CO)[C@H](O)[C@H]1O.O=S(=O)(O)O.O=S(=O)(O)O.O=S(=O)(O)O [STREPTOMYCIN SULFATE] | – | – | – | – | – | – | – | – | – | – | – | 5 | – | – | – | – | – | – | – | – |
